# Source: PubChem
# In the library only some 2.5% were active in any assay of this set; here they are far more common.
# GSTO1 inh: inhibitors of recombinant GSTO1, primary screen, counter-screen for RBBP9 inhibitor project, biochemical, fluorescence polarization | Glutathione S-transferase omega-1 (Homo sapiens), P78417 | activity-based probe fluorescence polarization | inhibition, % at 5.96 µM | 300,000 compounds, 1.1% hits | AID 1974, 2009;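 active = inhibition above the campaign mean inhibition plus 3 SD, cut at about 35% in these data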;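 also: 0% = GSTO1-1 with DMSO and 100% = wells lacking GSTO1-1 enzyme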
# TDP2 absorb: human TDP2 enzyme inhibitors, primary screen, biochemical, epi absorbance, recombinant enzyme; AID 720702, 2013; inhibition, % at 12.8 µM; 370,000 compounds, 0.34% hits; T5PNP hydrolysis, p-nitrophenol absorbance 415 nm; Tyrosyl-DNA phosphodiesterase 2 (Homo sapiens), O95551;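 active = inhibition above the mean of all tested compounds plus 3 SD, set per campaign, cut at about 25% in these data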;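 also: 0% = DMSO with enzyme and 100% = buffer with substrate but no TDP2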
#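 Material: recombinant human TDP2; quantity: TDP2 enzyme at 120 nM final; medium: Tris-HCl pH 7.5 with MgCl2; compound: single concentration, 12.8 µM nominal, with 1% DMSO; incubation: 2 h enzyme incubation at 37 °C; signal: epi absorbance; measure: percent inhibition; benchmarks: high control without enzyme, low control DMSO plus TDP2; repeats: singlicate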
# PRMT1 FP inh: PRMT1 methyltransferase inhibitors, primary screen, biochemical, fluorescence polarization; inhibition, % at 2.79 µM; AID 652257, 2013; 370,000 compounds, 1.3% hits; recombinant PRMT1, activity-based probe fluorescence polarization;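 active = inhibition above about 21% made by adding two undisclosed values, limit read from the data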
# PAD4 inh: human PAD4 inhibitors, primary screen, biochemical, fluorescence polarization, 1536-well format; AID 485272, 2010; inhibition, % at 6.36 µM; 330,000 compounds, 0.41% hits; recombinant PAD4, RCA probe fluorescence polarization;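 active = percent inhibition above a cutoff equal to the mean of all tested compounds plus 3 SD, cut at about 15% in these data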;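 also: 0% = PAD4 with RCA probe and DMSO and 100% = probe without PAD4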
# Target sequence (Q9UM07 whole entry, looked up): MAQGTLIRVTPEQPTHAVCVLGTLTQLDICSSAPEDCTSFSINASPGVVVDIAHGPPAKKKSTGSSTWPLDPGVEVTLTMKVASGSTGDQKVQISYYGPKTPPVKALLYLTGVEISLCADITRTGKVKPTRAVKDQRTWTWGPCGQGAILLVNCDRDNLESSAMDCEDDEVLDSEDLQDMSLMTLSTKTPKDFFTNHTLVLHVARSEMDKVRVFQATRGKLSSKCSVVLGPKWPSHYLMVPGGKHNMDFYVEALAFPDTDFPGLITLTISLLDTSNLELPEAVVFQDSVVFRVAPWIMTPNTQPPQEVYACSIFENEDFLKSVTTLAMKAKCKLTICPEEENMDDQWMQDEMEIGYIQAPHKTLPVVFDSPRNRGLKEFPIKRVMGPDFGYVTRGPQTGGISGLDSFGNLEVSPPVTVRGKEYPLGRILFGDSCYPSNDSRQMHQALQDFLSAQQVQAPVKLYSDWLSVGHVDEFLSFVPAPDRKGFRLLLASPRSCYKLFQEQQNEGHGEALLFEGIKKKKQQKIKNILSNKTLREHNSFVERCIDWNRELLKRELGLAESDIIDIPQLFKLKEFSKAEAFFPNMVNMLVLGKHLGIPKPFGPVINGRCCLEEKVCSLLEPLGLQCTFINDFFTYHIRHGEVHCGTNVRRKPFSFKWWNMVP
# eLon inh: inhibitors of E. coli Lon protease, primary screen, biochemical, fluorescence polarization. purified E. coli Lon protease. inhibition, % at 7.94 µM. 360,000 compounds, 0.42% hits. AID 602123, 2011; in the data active = inhibition above about 13%, passing the limit was not always enough;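 also: 0% = enzyme with probe and DMSO and 100% = no enzyme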
# GSTO1 confirm: GSTO1 inhibitor hit confirmation, counter-screen for RBBP9 inhibitor project, biochemical, fluorescence polarization, triplicate. shares compounds with GSTO1 inh. recombinant GSTO1, probe fluorescence polarization. inhibition, % at 5.96 µM. 2,400 compounds, 54% hits;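 active = inhibition above the primary screen's cutoff, its mean inhibition plus 3 SD, cut at about 35% in these data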;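 also: loss of polarization as inhibitors block binding of rhodamine sulfonate ester activity probe; 0% = GSTO1 with DMSO and 100% = wells lacking GSTO1 enzyme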
# GSTO1 ABPP inh: inhibitors of purified human GSTO1, late-stage follow-up, biochemical, gel ABPP, SE-Rh probe, percent inhibition. inhibition, % at 1 µM. 130 compounds, 30% hits. recombinant GSTO1, gel ABPP SE-Rh probe fluorescence. shares compounds with GSTO1 inh;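 active = inhibition of the enzyme GSTO1 above about 75%, limit read from the data; inactive = inhibition below that limit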
# The depositor's hits bear a star; · = no result shown.
SMILES,GSTO1 inh,TDP2 absorb,PRMT1 FP inh,PAD4 inh,eLon inh,GSTO1 confirm,others
O=C(O)Cc1c[nH]c2ccccc12,2,-2,-3,-2,-5,·,
O=c1[nH]nc(Sc2ccccc2)c(=S)[nH]1,·,-1,0,·,-11,·,
CC(C)C[C@@H]1NC(=O)[C@H]2C[C@@]3(C)c4ccccc4N[C@H]3N2C1=O,·,1,-1,·,·,·,
Cc1cc(/C=C2\SC(=S)NC2=O)c(C)n1-c1cccc(O)c1,53*,3,1,-29,-127,51*,
C[C@]12C=CC(=O)C=C1CC[C@@H]1C2=CC[C@]2(C)[C@@H](C(=O)CN3CCN(c4cc(N5CCCC5)nc(N5CCCC5)n4)CC3)CC[C@@H]12,51*,4,4,-11,-20,45*,
O=C(CSc1nnc(-c2ccco2)c(-c2ccco2)n1)c1ccccc1,44*,-3,65*,-3,6,18,
CC(C)[n+]1ccn(C2=C([O-])c3ccccc3C(=O)/C2=N\S(=O)(=O)c2ccccc2)c1,61*,20,0,-4,5,57*,
O=C(NNc1cc(Br)c(O)c(Br)c1)c1ccccc1,65*,9,23*,-1,5,27,
CC(C)CC(=O)NC(c1cccs1)c1ccc2cccnc2c1O (stereo unspecified),-15,·,·,-1,4,·,
CC(C)CN1C(=O)[C@]2(CC(=O)N(C)C2c2ccccc2)c2cc(-n3cc(C4=CCCCC4)nn3)ccc21 (stereo partly specified),·,4,0,·,·,·,
Nc1nc2c(Br)ccc(Br)c2cc1C(=O)NCc1cccc2ccccc12,·,5,-1,·,-12,·,
CC1(OC(=O)CCc2ccccc2)C(=O)C=C2C=C(c3ccc(C#N)cc3)N(C3CCCCC3)C=C2C1=O (stereo unspecified),45*,-12,5,-5,-3,12,
COc1ccccc1/C=C1\SC(=O)N(CCC(=O)NNC(=O)c2ccccc2Cl)C1=O,51*,-7,-1,0,-1,4,
O=C(NCc1ccco1)c1cccnc1Cl,4,-4,-2,1,-18,·,
COc1cc2c(cc1OC)CN(CC(=O)Nc1cccc([N+](=O)[O-])c1)CC2,2,4,-2,-10,2,·,
CC(C)[C@H](N)C(=O)N[C@H](C(=O)N1CCC2CCN(S(=O)(=O)c3ccccc3)CC21)C(C)C (stereo partly specified),·,0,2,·,·,·,
COc1ccccc1N=Nc1ccc(O)c2ncccc12,51*,12,2,-6,5,10,
Cc1ccc(S(=O)(=O)N[C@@H](Cc2ccccc2)C(=O)CCl)cc1,45*,10,18,8,-6,55*,
O=C(NCc1cccs1)C1CCC(CNS(=O)(=O)c2cccc3cccnc23)CC1 (stereo unspecified),·,3,9,·,·,·,
O=C(c1cccc(C(=O)N2CCN(c3ncccn3)CC2)c1)N1CCN(c2ncccn2)CC1,-2,0,-3,2,-4,·,
Cc1nnc(N/N=C/c2c(O)n(-c3cccc(C(F)(F)F)c3)c(=O)c3ccccc23)[nH]c1=O,39*,-10,-4,-3,·,19,
O=C1COc2ccc(S(=O)(=O)Nc3cccc(Cl)c3)cc2N1,23,4,0,-4,-9,·,
CC1=C(CC(=O)c2ccc(Cl)cc2)C(=O)c2ccccc2C1=O,45*,15,5,-9,-5,14,
O=C(CN1CCCCCC1)Nc1cc([N+](=O)[O-])ccc1Cl,57*,5,0,0,3,14,
CC1(C)C(=O)Nc2ccccc2N1C(=O)COC(=O)c1cccs1,·,0,-3,-2,1,·,
SMILES,GSTO1 inh,TDP2 absorb,PRMT1 FP inh,PAD4 inh,eLon inh,GSTO1 confirm,others
COc1ccc(C2(C)NC(=O)N(CC(=O)NCCC3=CCCCC3)C2=O)cc1OC (stereo unspecified),39*,-12,-2,-4,-3,22,
O=Cc1cc(N=Nc2ccc(S(=O)(=O)O)cc2)ccc1O,11,-6,3,4,15,·,
COC1(OC)N=C(N)C2(C#N)C(c3cccc(Oc4ccccc4)c3)C12C#N (stereo unspecified),65*,-7,-2,-1,12,30,
O=C(NCCO)Nc1ccc2nc(-c3ccco3)c(-c3ccco3)nc2c1,65*,·,·,18*,·,42*,
NC1=NC(=O)/C(=C\c2cc([N+](=O)[O-])ccc2Cl)S1,46*,8,2,4,4,11,
O=C1OC(c2ccccc2)=N/C1=C\C=C\c1ccccc1[N+](=O)[O-],3,4,1,-5,1,·,
O=C(CSc1nc(O)c(Cc2ccccc2)c(=O)[nH]1)Nc1ccccc1,-3,-13,16,3,-12,·,
O=C(Nc1c(-c2ccc(F)cc2)nc2ncccn12)C1CC1,·,6,-1,·,·,·,
NC1=NC(=O)/C(=C/c2cc(Br)c(O)c(Br)c2)S1,41*,-2,-4,-28,-104,81*,
CC(C)(C)c1cc[n+](C2=C([O-])c3ccccc3C(=O)/C2=N\S(=O)(=O)c2ccccc2)cc1,87*,9,-2,-3,0,81*,
O=C1COc2ccc(C(=O)NCc3ccc4c(c3)OCO4)cc2N1,43*,-2,-2,0,-1,32,
Cc1ccc(N(CC2CO2)S(=O)(=O)c2ccccc2[N+](=O)[O-])cc1 (stereo unspecified),87*,9,-2,4,-1,97*,GSTO1 ABPP inh=25
C#CCOCCOCCOCCNc1nc(N2CCN(C(=O)Cn3cc(CCCCN)nn3)CC2)nc(N2CCN(C(=O)[C@H](CCCCN)n3cc(CCCC)nn3)CC2)n1,60*,-3,-1,-2,0,2,
N#CC1=C(N)OC2=C(CN(Cc3ccccc3)C/C2=C\c2cccnc2)C1c1cccnc1 (stereo unspecified),-6,1,3,2,4,·,
Cc1ccc2nc(/C(C#N)=C/c3ccc(O)c(O)c3)[nH]c2c1,46*,-4,27*,-19,-210,51*,
COC(=O)C1CN(C2CCCC2)CCS(=O)(=O)N1Cc1cn(Cc2ccc(Cl)cc2)nn1 (stereo unspecified),·,4,0,·,·,·,
Cc1ccc2nc(N3CCC(C(=O)O)CC3)nc(-c3ccccc3)c2c1,54*,-3,1,-3,-7,58*,
